The nature of assay [1]: S. cerevisiae growth inhibition in permissive medium (OD615), pilot counter-assay for S. cerevisiae lifespan shortening project, permissive growth control (AID 705;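 active = growth inhibition above 25% in both replicates, a cutoff set 3 SD above the mean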). The note with it: OD615, 24 h, at 10 µM, stronger effect = higher value. An outline of the steps: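 System: Engineered DeaD yeast | Buffer or medium: SC raffinose/galactose permissive medium | Doses: 10 µM single dose, 0.25% DMSO | Times: 24 h exposure, 30 °C | Measured by: OD615 turbidity read | Read-out: Yeast growth inhibition indicated by reduced 24 h OD615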

Assay [2] is described as follows: S. cerevisiae growth inhibition in restrictive medium, OD615, pilot screen, restrictive growth control, yeast lifespan reduction project (AID 706;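 active = growth inhibition above a set limit, 3 SD over mean compound inhibition, in both replicates, cut at about 43% in these data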;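 also: modified DeaD lifespan yeast strain shifted to restrictive glucose medium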). The note with it: OD615, 48 h, at 10 µM, stronger effect = higher value. An outline of the steps:
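Assay system: engineered S. cerevisiae DeaD strain; Buffer or medium: CSMM-D glucose medium; Dosing: 10 µM compound, 0.25% DMSO; Times: cell pre-growth 4 h, compound exposure 48 h, 30 °C; Detection: absorbance (optical density) measured at 615 nm.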

A short description of assay [3]: doxorubicin toxicity protection in MRP-1 cells – H69AR cells, CellTiter-Glo, duplicate, MRP-1 activator project, pilot screen (AID 807;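 active = viability increase at or above a cutoff of the median across tested compounds plus 3 SD, cut at about 8.5% in these data, passing the limit was not always enough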;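 also: compound pretreatment 18-22 h then 72 h combined with doxorubicin; 0% = doxorubicin alone and 100% = vehicle without doxorubicin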). Particulars: H69AR viability with doxorubicin, CellTiter-Glo luminescence; at 10 µM; stronger effect = higher value.
A short description of assay [4]: viability of HCT116 without oncogenic beta-catenin – human colon tumor cells, pilot screen (AID 823;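 active = cell viability at or below a set limit in both duplicate runs, the limit being the all-compound median minus 4 SD, cut at about 23% in these data, passing the limit was not always enough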;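 also: 0% = wells killed by 20 µM Hyamine and 100% = untreated DMSO cell wells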). The note with it: HCT116 beta-catenin knockout viability, CellTiter-Glo, 60 h; at 10 µM; stronger effect = lower value.
A short description of assay [5]: viability of PTEN-null HCT116 cells – cell-based, HCT116 clonal line, CellTiter-Glo, pilot screen (AID 824;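 active = viability at or below 27.92% in each of two runs, the all-compound median minus 4 SD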;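 also: 0% = 20 µM Hyamine control and 100% = vehicle cell control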). The note with it: HCT116 PTEN-deleted viability, 60 h, at 10 µM, stronger effect = lower value.
Assay [6] in a line: RAM pathway blockade in budding yeast – dse1pr::URA3 reporter, 5-FOA selection, pilot screen (AID 869;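 active = inhibition over a set limit, the all-compound mean plus 3 SD, in both replicate runs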;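 also: 0% = DMSO wells with no growth and 100% = 10 µM 1-NA-PP1 with full growth; RAM network block rescues cells from 5-FOA so hits raise OD615 growth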). Particulars: S. cerevisiae dse1pr::URA3 5-FOA growth, OD615, 2 d; at 10 µM; stronger effect = higher value; strain carries analog-sensitive mutant Cbk1 kinase.
Assay [7] in a line: RAM signaling pathway blockade in yeast – S. cerevisiae, Pdr1DBD-CYC8 efflux-inhibited sensitized strain, primary screen (AID 1298).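 Also: 0% = DMSO untreated cells without growth and 100% = 10 µM 1-NA-PP1 full growth; higher means more yeast growth rescued from 5-FOA killing.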 The note with it: S. cerevisiae cbk1-as DSE1-URA3 strain, 5-FOA growth OD615, 2 d; at 50 µM; stronger effect = higher value.

Values without a mark were called inactive. Inconclusive results are not listed. Active and inactive are the calls of the source.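 The calls were made as follows, unless noted: active = RAM network inhibition above 8.4% in each of two replicates, 3 SD over the compound average; inconclusive = above 8.4% inhibition in only one replicate; inactive = 8.4% inhibition or less in each replicate.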

The values that follow come from PubChem BioAssay.

`CCc1nnc(NC(=O)CSc2nccn2-c2cccc(C)c2C)s1`: the figures for the growth inhibition in assay [1] and in assay [2] were 2.46% and 32.5%, respectively. Moreover, in assay [3], the viability increase was -5.37%. The viability in assay [4] is 46.2%; in assay [5], 42.9%. Also, the inhibition in assay [6] was 0.935%. Moreover, the RAM network inhibition in assay [7] is 1.37%.

Regarding `O=C(Cn1cc2c(n1)CCCCC2)NCc1cccs1`, the growth inhibition in assay [1] was 0.86%; in assay [2], 0.58%. In assay [3], the viability increase was -1.84%. For the same compound, the viability in assay [4] is 100%; in assay [5], 87.7%. In addition, the inhibition in assay [6] is 0.935%. The RAM network inhibition in assay [7] is 1.69%.

As for `CCSCCOC(=O)C1=C(C)NC(=O)NC1c1ccc2c(c1)OCO2` (stereo unspecified), the figures for the growth inhibition in assay [1] and in assay [2] were 3.31% and 3.72%, respectively. In assay [3], the viability increase was -1.35%. In addition, the figures for the viability in assay [4] and in assay [5] were 94.3% and 94.5%, respectively. For the same compound, in assay [6], the inhibition was 2.05%. Moreover, in assay [7], the RAM network inhibition is 0.41%.

On to `O=C(NCc1ccccc1)c1ccc(CN2CCOCC2)cc1`, for which the figures for the growth inhibition in assay [1] and in assay [2] were 7.58% and 2.15%, respectively. Further, in assay [3], the viability increase was -0.24%. Further, the viability was 100% in assay [4] and 104% in assay [5]. Also, in assay [6], the inhibition was 0.89%. Besides, the RAM network inhibition in assay [7] was 9.41%.

For `O=C(NCc1ccccn1)C1CC(=O)N(C2CCCC2)C1` (stereo unspecified), the growth inhibition is -5.27% in assay [1] and 4.21% in assay [2]. In assay [3], the viability increase is 1.73%. Further, the viability in assay [4] was 103%; in assay [5] it was 96.9%. In addition, the inhibition in assay [6] is 1.5%. Moreover, the RAM network inhibition in assay [7] is 2.33%.

Regarding `CCN(CCNS(=O)(=O)c1ccc2[nH]c(=O)sc2c1)c1ccccc1`, the values for the growth inhibition in assay [1] and in assay [2] were 0.725% and 13%, respectively. Further, in assay [3], the viability increase was -1.31%. In addition, the results for the viability in assay [4] and in assay [5] were 99% and 87.6%, respectively. For the same compound, in assay [6], the inhibition is 0.01%. The RAM network inhibition in assay [7] is 2.83%.

As for `CC(CCc1ccccc1)NC(=O)CSc1nnnn1C` (stereo unspecified), the growth inhibition in assay [1] was -6.04%; in assay [2], -18.6%. Also, the viability increase in assay [3] is -1.52%. Also, the viability in assay [4] and in assay [5] was 101% throughout. In assay [6], the inhibition is 1.61%. Moreover, the RAM network inhibition in assay [7] was 4.5%.

Take `Nc1cc(-c2cccc(F)c2)nn1S(=O)(=O)c1cccc2nsnc12`: the growth inhibition in assay [1] was -5.94%; in assay [2] it was -7.52%. In addition, the viability increase in assay [3] was -2.16%. Also, the viability in assay [4] was 68.5%; in assay [5] it was 65.7%. Besides, in assay [6], the inhibition was 2.71%. The RAM network inhibition in assay [7] was 0.98%.

Regarding `CCCCCc1nnc(NC(=O)OCCC)s1`, the growth inhibition in assay [1] was -1%; in assay [2] it was 14.7%. The viability increase in assay [3] is -3.57%. For the same compound, the viability in assay [4] is 97.8%; in assay [5], 91.2%. In assay [6], the inhibition is 0.63%. Further, in assay [7], the RAM network inhibition is -0.93%.

As for `CCCn1c(CNS(=O)(=O)c2ccc(C)cc2)nc2ccccc21`, the growth inhibition in assay [1] is -7.5%; in assay [2] it was 7.18%. In addition, the viability increase in assay [3] is -2.43%. The viability in assay [4] was 83.6%; in assay [5] it was 85.2%. For the same compound, the inhibition in assay [6] is 0.135%. Further, the RAM network inhibition in assay [7] was 0.52%.

Consider `Cc1nn(C)c(C)c1S(=O)(=O)N(CC(=O)Nc1ccccn1)c1ccc(C(C)C)cc1`, for which the growth inhibition in assay [1] was -2.97%; in assay [2], -15.5%. In addition, in assay [3], the viability increase is -1.21%. Further, the viability is 80.1% in assay [4] and 82.2% in assay [5]. Besides, the inhibition in assay [6] was 2%. Besides, in assay [7], the RAM network inhibition was -0.48%.

Turning to `CC(=O)c1cc(CN2C(=O)CCC2=O)cs1`, the growth inhibition in assay [1] is -5.33%; in assay [2], -9.9%. Further, the viability increase in assay [3] was -0.46%. Moreover, the figures for the viability in assay [4] and in assay [5] were 94.1% and 95.6%, respectively. Further, the inhibition in assay [6] was 1.64%. In assay [7], the RAM network inhibition is 1.46%.

Turning to `COC(=O)c1ccc(C)c(NS(=O)(=O)c2ccc(OC)cc2)c1`, the growth inhibition in assay [1] was -0.83%; in assay [2] it was -23.9%. For the same compound, the viability increase in assay [3] is -5.33%. Besides, the viability is 16.6% (active) in assay [4] and 20.5% (active) in assay [5]. Also, in assay [6], the inhibition was 2.15%. Besides, the RAM network inhibition in assay [7] is 9.79%.

For the compound `Cc1ccc(Cc2c(C)nc3nc(SCC(=O)NCc4ccco4)nn3c2C)cc1`, the growth inhibition in assay [1] was 10.4%; in assay [2] it was 12.9%. Also, the viability increase in assay [3] was -6.46%. In addition, the viability in assay [4] was 13.2% (active); in assay [5] it was 10.9% (active). Further, the inhibition in assay [6] was 0.455%. The RAM network inhibition in assay [7] was 5.24%.

In the case of `COc1ccccc1-c1cc(C(F)(F)F)nc(N2CCN(c3ccccc3)CC2)n1`, the growth inhibition is -2.88% in assay [1] and -13.6% in assay [2]. Moreover, in assay [3], the viability increase was -1.89%. Besides, the viability was 77.5% in assay [4] and 78.8% in assay [5]. The inhibition in assay [6] is 3.9%. Further, the RAM network inhibition in assay [7] was 4.72%.

For the compound `COC(=O)c1coc(-c2ccc(C)cc2)c1C(=O)OC`, the values for the growth inhibition in assay [1] and in assay [2] were -4.24% and 2%, respectively. In addition, the viability increase in assay [3] was 0.08%. Further, the viability in assay [4] is 88.6%; in assay [5] it was 95.9%. The inhibition in assay [6] was 0.11%. Further, the RAM network inhibition in assay [7] was 3.96%.

Turning to `CCOC(=O)C1CCN(S(=O)(=O)c2ccc3[nH]c(=O)oc3c2)CC1`, the growth inhibition in assay [1] was -10%; in assay [2], -5.23%. For the same compound, in assay [3], the viability increase is -1.5%. Besides, the viability in assay [4] was 97.8%; in assay [5], 91.1%. For the same compound, the inhibition in assay [6] was 0.515%. Further, the RAM network inhibition in assay [7] is 2.82%.

Turning to `CCOc1ccc(N(CC(=O)NC(C)(C)C)S(=O)(=O)c2c(C)noc2C)cc1`, the values for the growth inhibition in assay [1] and in assay [2] were -19.9% and -9.45%, respectively. Besides, the viability increase in assay [3] is -4.94%. Moreover, the viability in assay [4] is 81.5%; in assay [5] it was 81.8%. The inhibition in assay [6] was 0.36%. The RAM network inhibition in assay [7] was -1%.
